The target in experiment [1] is T1, Histone acetyltransferase p300 (Homo sapiens, UniProt Q09472). The experiment is described as follows: Inhibition of recombinant human GST-tagged p300 HAT domain (1195 to 1673 residues) expressed in Escherichia coli BL21 codon plus cells at 10 uM using Histone H3 peptide (1 to 21) and [3H]acetyl-CoA as substrate preincubated with enzyme for 10 mins followed by substrate addition and measured after 30 mins by scintillation counting method relative to control.

Experiment [2] addresses T1, Histone acetyltransferase p300. The experiment in a line: Inhibition of recombinant human GST-tagged p300 HAT domain (1195 to 1673 residues) expressed in Escherichia coli BL21 codon plus cells using Histone H3 peptide (1 to 21) and [3H]acetyl-CoA as substrate preincubated with enzyme for 10 mins followed by substrate addition and measured after 30 mins by scintillation counting method. In short, it runs like this:
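The compound (100 nM to 10 µM) was preincubated with p300-HAT (10 nM) for 10 min at 25 °C in 50 mM phosphate buffer pH 7.0 with 0.01% Brij-35. Incorporation of [3H]acetyl from Ac-CoA into histone H3 (1-21) peptide was captured on filter paper, washed with 50 mM NaHCO3 and counted by scintillation. IC50 came from a sigmoidal dose-response fit, mean of at least three experiments.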

Experiment [3] deals with Lysine-specific histone demethylase 1A (Homo sapiens) (UniProt O60341). The experiment in a line: Inhibition of LSD1 (unknown origin) at 50 uM.
Experiment [4] concerns the target Histone acetyltransferase KAT6A (Homo sapiens, UniProt Q92794). The experiment is described as follows: Inhibition of recombinant human GST-tagged Myst3 expressed in Escherichia coli BL21 codon plus cells using Histone H3 peptide (1 to 21) and [3H]acetyl-CoA as substrate preincubated with enzyme for 10 mins followed by substrate addition and measured after 30 mins by scintillation counting method. An outline of the steps:
(§1)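 CBP, PCAF and Myst3 HAT proteins were prepared like GST-p300-HAT: expressed in E. coli BL21-CodonPlus, purified on glutathione resin, then by gel filtration. Inhibition was measured in the same radiometric filter assay with [3H]Ac-CoA and histone H3 (1-21) peptide, read by scintillation counting.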

In a further experiment the test system is Kasumi 1. The experiment in a line: Antiproliferative activity against human Kasumi-1 cells assessed as reduction in cell viability incubated for 5 days by XTT assay. The following applies: Kasumi 1, 120 h. For orientation: Formazan colour is commonly taken as a measure of viable cells.
The target in another experiment is CREB-binding protein (Homo sapiens, UniProt Q92793). The experiment is described as follows: Inhibition of recombinant human GST-tagged CBP HAT domain expressed in Escherichia coli BL21 codon plus cells using Histone H3 peptide (1 to 21) and [3H]acetyl-CoA as substrate preincubated with enzyme for 10 mins followed by substrate addition and measured after 30 mins by scintillation counting method. In short, it runs like this:
as §1

The subject of another experiment is PANC-1. The experiment is described as follows: Antiproliferative activity against human PANC1 cells assessed as reduction in cell viability incubated for 5 days by MTT assay. The following applies: PANC-1, 120 h.
Experiment [5] deals with Histone acetyltransferase KAT2B (Homo sapiens, UniProt Q92831). The experiment is described as follows: Inhibition of recombinant human GST-tagged PCAF expressed in Escherichia coli BL21 codon plus cells using Histone H3 peptide (1 to 21) and [3H]acetyl-CoA as substrate preincubated with enzyme for 10 mins followed by substrate addition and measured after 30 mins by scintillation counting method. In short, it runs like this: as §1

Experiment [6] concerns MCF7. The experiment is described as follows: Antiproliferative activity against human tamoxifen-resistant MCF7 cells assessed as reduction in cell viability incubated for 6 days by Celigo-insitu cell cytometer analysis. The following applies: MCF7, 144 h.
Experiment [7] is described as follows: Antiproliferative activity against human MDAPanc28 cells assessed as reduction in cell viability incubated for 5 days by MTT assay. The note with it: MDA-Panc-28, 120 h.
Experiment [8] concerns MCF7. The experiment is described as follows: Antiproliferative activity against human MCF7 cells assessed as reduction in cell viability incubated for 6 days by Celigo-insitu cell cytometer analysis. The note with it: MCF7, 144 h.
In experiment [9] the target is T2, CREB-binding protein/Histone acetyltransferase p300 (Homo sapiens) (UniProt Q09472+Q92793). The experiment in a line: Inhibition of p300/CBP HAT domain in human Kasumi-1 cells assessed as reduction in H3K27 acetylation at 5 to 10 uM incubated for 12 hrs by Western blot analysis. The experiment is classed as cell-based. An outline of the steps:
(§2)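 Kasumi-1 cells (10^6 per well) were treated with compound at 0, 5 and 10 µM for 12 h. Total histones were extracted, and 2 µg was run on SDS-PAGE and blotted to PVDF. Blots were probed for H3K9Ac, H3K18Ac, H3K27Ac and total H3, then with an anti-rabbit IgG secondary.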
In general terms: A western blot detects proteins with antibodies after separation by electrophoresis.

The target in experiment [10] is T1, Histone acetyltransferase p300. The experiment is described as follows: Inhibition of His6-tagged p300 HAT domain (unknown origin) assessed as disruption of p300 and Histone H4 (1-21) peptide interaction incubated for 1 hr by Alpha assay. An outline of the steps:
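Varying compound concentrations were added in PBS with 0.5% BSA for 1 h. Signal was read with excitation at 680 nm and emission at 570 nm. A biotinylated His6 peptide served as an interference counter-control. IC50 came from a sigmoidal fit.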

For experiment [11], the target named is T2, CREB-binding protein/Histone acetyltransferase p300 (Homo sapiens). The experiment in a line: Inhibition of p300/CBP HAT domain in human Kasumi-1 cells assessed as reduction in H3K9 acetylation at 5 to 10 uM incubated for 12 hrs by Western blot analysis. The experiment is classed as cell-based. An outline of the steps: as §2
Experiment [12] has the same target. The experiment is described as follows: Inhibition of p300/CBP HAT domain in human Kasumi-1 cells assessed as reduction in H3K18 acetylation at 5 to 10 uM incubated for 12 hrs by Western blot analysis. The experiment is classed as cell-based. In short, it runs like this: as §2
Experiment [13] in a line: Inhibition of p300 HAT domain (1287-1652 residues) (unknown origin) harboring regulatory auto-acetylation loop deletion mutant and M1652G mutant using H4-15 peptide as substrate preincubated with enzyme and substrate for 10 mins followed by addition of [12C]acetylCoA and [14C]acetylCoA for 10 mins by phosphor-imaging analysis. Further details: species or system Homo sapiens.

Drawing on ChEMBL document CHEMBL4342520, “Discovery, Structure-Activity Relationship, and Biological Activity of Histone-Competitive Inhibitors of Histone Acetyltransferases P300/CBP” (J Med Chem, 2020), this text covers inhibition, IC50 and EC50 for 36 compounds.

Active and inactive are the calls of the source. The rule behind the calls is not given here.

T1 sequence (Q09472 whole entry, the tested form may be a part): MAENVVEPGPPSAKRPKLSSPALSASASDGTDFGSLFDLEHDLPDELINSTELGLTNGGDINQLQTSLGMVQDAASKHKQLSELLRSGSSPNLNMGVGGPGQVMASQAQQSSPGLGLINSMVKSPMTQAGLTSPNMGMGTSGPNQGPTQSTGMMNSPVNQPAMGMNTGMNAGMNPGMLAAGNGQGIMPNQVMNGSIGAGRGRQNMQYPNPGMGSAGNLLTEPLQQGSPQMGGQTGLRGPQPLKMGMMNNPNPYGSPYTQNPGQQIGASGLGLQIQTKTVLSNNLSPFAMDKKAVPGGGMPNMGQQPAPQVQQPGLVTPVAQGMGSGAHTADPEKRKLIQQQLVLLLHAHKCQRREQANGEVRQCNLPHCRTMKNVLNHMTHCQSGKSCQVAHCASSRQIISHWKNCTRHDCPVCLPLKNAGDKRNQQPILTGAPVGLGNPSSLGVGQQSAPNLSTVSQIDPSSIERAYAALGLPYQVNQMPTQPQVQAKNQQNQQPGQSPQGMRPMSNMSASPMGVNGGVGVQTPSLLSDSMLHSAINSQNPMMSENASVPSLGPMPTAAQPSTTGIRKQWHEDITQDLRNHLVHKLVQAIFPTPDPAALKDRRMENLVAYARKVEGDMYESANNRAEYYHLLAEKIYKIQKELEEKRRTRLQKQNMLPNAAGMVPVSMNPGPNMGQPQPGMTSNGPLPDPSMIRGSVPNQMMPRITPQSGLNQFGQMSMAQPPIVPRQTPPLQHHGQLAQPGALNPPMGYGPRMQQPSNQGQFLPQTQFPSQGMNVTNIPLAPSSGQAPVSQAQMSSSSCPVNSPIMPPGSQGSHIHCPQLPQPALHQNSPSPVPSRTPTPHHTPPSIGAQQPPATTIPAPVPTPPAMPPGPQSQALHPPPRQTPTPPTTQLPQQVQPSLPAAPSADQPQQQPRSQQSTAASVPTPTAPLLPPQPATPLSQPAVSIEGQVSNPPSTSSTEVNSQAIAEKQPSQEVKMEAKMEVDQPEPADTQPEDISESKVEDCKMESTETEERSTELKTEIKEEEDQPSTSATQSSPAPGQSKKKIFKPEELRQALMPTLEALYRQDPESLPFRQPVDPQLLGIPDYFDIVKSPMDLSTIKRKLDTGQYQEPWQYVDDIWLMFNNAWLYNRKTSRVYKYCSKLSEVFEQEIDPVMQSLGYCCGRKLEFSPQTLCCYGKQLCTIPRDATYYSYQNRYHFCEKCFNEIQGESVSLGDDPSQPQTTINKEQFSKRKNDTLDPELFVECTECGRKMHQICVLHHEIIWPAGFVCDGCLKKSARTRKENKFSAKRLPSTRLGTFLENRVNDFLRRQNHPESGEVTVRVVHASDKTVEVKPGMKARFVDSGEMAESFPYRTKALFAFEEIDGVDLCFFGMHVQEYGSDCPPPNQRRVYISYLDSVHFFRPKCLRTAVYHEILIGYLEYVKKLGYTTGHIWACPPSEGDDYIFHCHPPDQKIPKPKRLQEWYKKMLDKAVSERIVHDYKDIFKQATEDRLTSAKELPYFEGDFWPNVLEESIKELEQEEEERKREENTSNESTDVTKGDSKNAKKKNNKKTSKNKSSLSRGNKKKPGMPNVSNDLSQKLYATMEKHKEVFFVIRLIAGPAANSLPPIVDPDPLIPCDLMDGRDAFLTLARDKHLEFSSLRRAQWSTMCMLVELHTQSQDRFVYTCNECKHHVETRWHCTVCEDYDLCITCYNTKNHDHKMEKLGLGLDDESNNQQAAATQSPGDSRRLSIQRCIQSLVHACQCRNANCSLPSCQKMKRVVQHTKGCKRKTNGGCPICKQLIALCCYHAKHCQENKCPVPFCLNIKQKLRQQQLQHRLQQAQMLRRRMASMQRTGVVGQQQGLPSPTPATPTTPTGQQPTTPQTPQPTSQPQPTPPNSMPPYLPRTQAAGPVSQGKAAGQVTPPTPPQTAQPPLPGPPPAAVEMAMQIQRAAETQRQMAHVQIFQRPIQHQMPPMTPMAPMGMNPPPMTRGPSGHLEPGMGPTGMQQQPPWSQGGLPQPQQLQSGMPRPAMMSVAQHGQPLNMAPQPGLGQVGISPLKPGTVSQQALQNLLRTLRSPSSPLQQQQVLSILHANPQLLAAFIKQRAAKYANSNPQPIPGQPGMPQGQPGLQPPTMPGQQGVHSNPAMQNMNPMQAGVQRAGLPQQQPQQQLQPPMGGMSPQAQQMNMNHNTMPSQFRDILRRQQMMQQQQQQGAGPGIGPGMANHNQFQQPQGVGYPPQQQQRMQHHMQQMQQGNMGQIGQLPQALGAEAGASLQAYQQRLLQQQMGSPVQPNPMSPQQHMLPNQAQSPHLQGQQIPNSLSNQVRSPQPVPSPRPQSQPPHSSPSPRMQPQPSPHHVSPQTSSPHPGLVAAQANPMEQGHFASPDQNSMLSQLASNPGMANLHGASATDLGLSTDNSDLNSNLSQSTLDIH
T2 sequence (Q09472 whole entry, looked up, the tested form may be a part): as the sequence (Q09472 whole entry, the tested form may be a part) above
T2 sequence (Q92793 whole entry, looked up, the tested form may be a part): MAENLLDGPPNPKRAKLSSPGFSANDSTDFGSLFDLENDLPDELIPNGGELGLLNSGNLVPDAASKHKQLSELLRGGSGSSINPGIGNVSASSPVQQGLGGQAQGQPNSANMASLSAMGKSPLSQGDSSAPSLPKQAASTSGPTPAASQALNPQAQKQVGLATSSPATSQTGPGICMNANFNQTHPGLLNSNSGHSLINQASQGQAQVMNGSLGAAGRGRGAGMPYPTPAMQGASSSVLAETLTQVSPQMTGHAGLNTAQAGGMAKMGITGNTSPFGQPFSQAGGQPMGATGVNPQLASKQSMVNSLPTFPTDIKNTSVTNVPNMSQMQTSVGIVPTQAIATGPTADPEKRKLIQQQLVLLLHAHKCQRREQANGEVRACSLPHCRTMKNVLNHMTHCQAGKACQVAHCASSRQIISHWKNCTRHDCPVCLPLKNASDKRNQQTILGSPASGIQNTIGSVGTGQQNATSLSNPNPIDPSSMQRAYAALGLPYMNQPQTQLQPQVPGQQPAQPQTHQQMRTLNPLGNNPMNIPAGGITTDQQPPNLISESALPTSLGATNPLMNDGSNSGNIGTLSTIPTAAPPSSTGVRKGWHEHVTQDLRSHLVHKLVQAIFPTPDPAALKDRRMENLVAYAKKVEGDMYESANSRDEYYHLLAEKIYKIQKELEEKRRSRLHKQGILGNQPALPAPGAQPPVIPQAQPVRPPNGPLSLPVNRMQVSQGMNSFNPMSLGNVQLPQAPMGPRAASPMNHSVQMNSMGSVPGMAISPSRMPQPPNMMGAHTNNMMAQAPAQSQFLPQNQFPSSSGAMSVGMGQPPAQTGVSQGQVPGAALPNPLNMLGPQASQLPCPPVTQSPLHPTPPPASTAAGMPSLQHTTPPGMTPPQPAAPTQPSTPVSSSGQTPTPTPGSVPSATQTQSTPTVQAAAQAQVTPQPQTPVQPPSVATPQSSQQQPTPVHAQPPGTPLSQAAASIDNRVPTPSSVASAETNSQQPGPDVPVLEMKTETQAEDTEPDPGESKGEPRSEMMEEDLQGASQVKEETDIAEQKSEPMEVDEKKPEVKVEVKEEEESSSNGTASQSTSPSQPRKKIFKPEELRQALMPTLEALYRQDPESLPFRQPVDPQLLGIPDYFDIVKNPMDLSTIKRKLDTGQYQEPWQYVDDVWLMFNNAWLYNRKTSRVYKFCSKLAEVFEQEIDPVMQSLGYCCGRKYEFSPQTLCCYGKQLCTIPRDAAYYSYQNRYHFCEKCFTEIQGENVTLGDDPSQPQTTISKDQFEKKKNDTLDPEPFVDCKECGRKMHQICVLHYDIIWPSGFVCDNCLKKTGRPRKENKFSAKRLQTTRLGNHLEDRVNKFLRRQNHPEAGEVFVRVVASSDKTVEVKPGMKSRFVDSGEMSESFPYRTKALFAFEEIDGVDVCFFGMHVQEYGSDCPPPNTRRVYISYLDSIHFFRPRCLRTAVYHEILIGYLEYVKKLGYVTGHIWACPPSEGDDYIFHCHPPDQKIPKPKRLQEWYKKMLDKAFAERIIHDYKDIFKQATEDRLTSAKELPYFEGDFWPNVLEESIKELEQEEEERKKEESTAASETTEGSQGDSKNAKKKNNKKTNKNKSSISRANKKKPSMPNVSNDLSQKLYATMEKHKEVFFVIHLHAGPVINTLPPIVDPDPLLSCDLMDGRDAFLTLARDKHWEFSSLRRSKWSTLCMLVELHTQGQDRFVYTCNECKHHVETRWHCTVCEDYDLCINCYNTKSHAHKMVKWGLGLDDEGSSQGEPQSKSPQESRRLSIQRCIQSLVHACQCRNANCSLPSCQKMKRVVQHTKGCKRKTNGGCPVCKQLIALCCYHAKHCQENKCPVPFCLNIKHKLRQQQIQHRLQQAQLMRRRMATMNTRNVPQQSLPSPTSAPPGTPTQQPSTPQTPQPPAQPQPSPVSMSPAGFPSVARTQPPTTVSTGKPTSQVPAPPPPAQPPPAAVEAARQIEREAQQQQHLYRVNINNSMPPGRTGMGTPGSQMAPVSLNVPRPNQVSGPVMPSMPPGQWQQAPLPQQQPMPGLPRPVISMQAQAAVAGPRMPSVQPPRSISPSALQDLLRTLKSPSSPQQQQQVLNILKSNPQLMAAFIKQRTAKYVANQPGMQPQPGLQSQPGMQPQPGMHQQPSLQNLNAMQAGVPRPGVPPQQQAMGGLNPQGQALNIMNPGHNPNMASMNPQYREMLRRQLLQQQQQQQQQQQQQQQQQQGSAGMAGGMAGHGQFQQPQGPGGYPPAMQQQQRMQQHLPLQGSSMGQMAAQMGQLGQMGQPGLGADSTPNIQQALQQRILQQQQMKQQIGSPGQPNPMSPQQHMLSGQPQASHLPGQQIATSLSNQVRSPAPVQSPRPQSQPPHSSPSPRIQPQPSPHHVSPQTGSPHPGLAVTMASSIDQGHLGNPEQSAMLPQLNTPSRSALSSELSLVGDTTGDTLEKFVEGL
Chain of CREB-binding protein (Q92793 whole entry, the tested form may be a part): as the sequence (Q92793 whole entry, looked up, the tested form may be a part) above

For `CC(C)(C)c1ccc(-c2sc(C(=O)NCC3CCNCC3)cc2-c2ccoc2)cc1`, the inhibition (commonly how much of the control response was suppressed) in experiment [1] is 36%. In addition, the IC50 – broadly, the concentration needed to halve the response being measured – in [2] was over 10 µM.
In the case of `CC(C)(C)c1ccc(-c2nc(CNCC3CCNCC3)sc2-c2ccc(C(C)(C)C)cc2)cc1`, the IC50 in [2] came out at 8.6 µM.
Still for that read-out and setting: to `CC(C)(C)c1ccc(-c2cc(CNCC3CCNCC3)sc2-c2ccc(CN)cc2)cc1` belongs 2 µM.
On to `OCc1ccc(-c2cc(CNCC3CCNCC3)sc2-c2ccc(CO)cc2)cc1`, for which, in [1], the inhibition came out at 22%. Moreover, the IC50 in experiment [2] is over 10 µM.
Turning to `CC(C)(C)c1ccc(-c2cc(CNC3CCNCC3)sc2-c2ccc(C(C)(C)C)cc2)cc1`, the IC50 in experiment [2] turned out to be 5 µM.
Regarding `c1cc(-c2ccc(-c3ncc(CNCC4CCNCC4)nc3-c3ccc(-c4ccoc4)cc3)cc2)co1`, the inhibition in experiment [1] turned out to be 25%.
On the same count and under the same terms, to `CC(C)(C)c1ccc(-c2csc(CNCC3CCNCC3)n2)cc1` belongs 10%.
`CC(C)(C)c1ccc(-c2cc(CNCCCCCCN)sc2-c2ccc(C(C)(C)C)cc2)cc1`: in [2], the IC50 is 1.4 µM.
The same measure, in the same setting: to `COc1ccc(-c2ccc(-c3cc(CNCC4CCNCC4)sc3-c3ccc(-c4ccc(OC)cc4)cc3)cc2)cc1` belongs 7.4 µM.
Still for that read-out and setting: to `c1cc(-c2ccc(-c3cc(CNCC4CCNCC4)sc3-c3ccc(-c4ccoc4)cc3)cc2)co1` belongs 1.7 µM.
Regarding `CC(C)(C)c1ccc(-c2sc(CNCC3CCNCC3)cc2-c2ccc(CN)cc2)cc1`, the inhibition in experiment [1] was 35%. The IC50 in experiment [2] is over 10 µM.
As to `CC(C)(C)c1ccc(-c2cc(CN3CCOCC3)sc2-c2ccc(C(C)(C)C)cc2)cc1`, the inhibition in experiment [1] is 20%. Besides, in experiment [2], the IC50 is over 10 µM.
As for `CC(C)(C)c1ccc(-c2sc(CNCC3CCNCC3)c(Br)c2-c2ccc(C(C)(C)C)cc2)cc1`, the IC50 in experiment [2] worked out at 1.8 µM.
On to `CC(C)(C)c1ccc(-c2cc(C(=O)NCC3CCNCC3)sc2-c2ccc(C(C)(C)C)cc2)cc1`, for which, in experiment [3], the inhibition entry is “inactive”. Further, the half-inhibitory concentration (IC50) in experiment [2] turned out to be 8.6 µM.
With `CC(C)(C)c1ccc(-c2cc(CNCCC3CCNCC3)sc2-c2ccc(C(C)(C)C)cc2)cc1`, the IC50 in experiment [2] turned out to be 2.2 µM.
Take `c1ccc(-c2cccc(-c3cc(CNCC4CCNCC4)sc3-c3cccc(-c4ccccc4)c3)c2)cc1`: the inhibition in experiment [1] is 18%. In addition, the IC50 in experiment [2] is over 10 µM.
As for `CC(C)(C)c1ccc(-c2sc(C(=O)NCC3CCNCC3)cc2-c2cccnc2)cc1`, the inhibition in experiment [1] was found to be 31%. Further, in experiment [2], the IC50 was over 10 µM.
For the compound `CC(C)(C)c1ccc(-c2nc(C(=O)NCC3CCNCC3)sc2-c2ccc(C(C)(C)C)cc2)cc1`, in experiment [2], the IC50 turned out to be 2.4 µM.
In the case of `CC(C)(C)c1ccc(-c2cc(CNCC3CCNCC3)sc2-c2ccc(C(C)(C)C)cc2)cc1`, the values for the IC50 (in experiment [4]; on CREB-binding protein; in experiment [5]) were over 50 µM, 1.2 µM and over 50 µM, respectively. In [3], the inhibition entry is “inactive”. For the same compound, the EC50 (in general, the midpoint of the concentration-response curve) amounted to 2.6 µM in the experiment with Kasumi 1; 1 µM in the experiment with PANC-1; 3.4 µM with MCF7 [6]; 2.8 µM in [7]; 2.8 µM with MCF7 [8].
Consider `COc1ccc(-c2cc(CNCC3CCNCC3)sc2-c2ccc(OC)c(OC)c2)cc1OC`, for which the inhibition in [1] turned out to be 0%. In addition, the EC50 in the experiment on Kasumi 1 was 18.7 µM; in the experiment on PANC-1, over 30 µM; in the experiment on MCF7 [6] it was over 30 µM; in experiment [7] it was over 30 µM; in the experiment on MCF7 [8], over 30 µM. Further, the IC50 in [2] is over 10 µM.
Regarding `CC(C)(C)c1ccc(-c2sc(CNCC3CCNCC3)cc2-c2ccc(-c3ccoc3)cc2)cc1`, the IC50 in experiment [2] amounted to 5.8 µM.
Turning to `CCCCc1ccc(-c2cc(CNCC3CCNCC3)sc2-c2ccc(CCCC)cc2)cc1`, the inhibition in experiment [1] amounted to 10%. The IC50 in experiment [2] was over 10 µM.
Turning to `O=C(NCC1CCNCC1)c1cc(-c2ccc(CN3CCCCC3)cc2)c(-c2ccc(-c3ccoc3)cc2)s1`, the IC50 in experiment [2] was 1.6 µM.
With `NCc1ccc(-c2cc(CNCC3CCNCC3)sc2-c2ccc(CN)cc2)cc1`, the inhibition in [1] was 0%. The EC50 (in the experiment on Kasumi 1; in the experiment with PANC-1; in the experiment on MCF7 [6]; in experiment [7]; in the experiment on MCF7 [8]) was over 30 µM throughout. The inhibition result in experiment [9], in experiment [10], in experiment [11] and in experiment [12] was “inactive” in each case. Moreover, the IC50 in experiment [2] is over 10 µM.
For the compound `c1cc(-c2ccc(-c3cc(CNCC4CCNCC4)sc3-c3ccc(CN4CCCCC4)cc3)cc2)co1`, the IC50 in [2] stood at 4.6 µM.
Take `CC(C)(C)c1ccc(-c2sc(C(=O)NCC3CCNCC3)cc2-c2ccc(CN)cc2)cc1`: the IC50 in experiment [2] was found to be 10 µM.
In the case of `c1cc(-c2cc(CNCC3CCNCC3)sc2-c2ccoc2)co1`, in [1], the inhibition amounted to 23%. Also, the IC50 in [2] was over 10 µM.
On to `CC(C)(C)c1ccc(-c2cc(CNCCCN)sc2-c2ccc(C(C)(C)C)cc2)cc1`, for which the IC50 in experiment [2] was 3 µM.
`CC(C)(C)c1ccc(-c2cc(CN3CCNCC3)sc2-c2ccc(C(C)(C)C)cc2)cc1`: the inhibition in experiment [1] worked out at 5%. The IC50 in [2] is over 10 µM.
Turning to `O=C(NCC1CCNCC1)c1cc(-c2ccc(-c3ccoc3)cc2)c(-c2ccc(-c3ccoc3)cc2)s1`, in experiment [2], the IC50 worked out at 1.6 µM.
In the case of `COc1ccc(-c2ccc(-c3cc(C(=O)NCC4CCNCC4)sc3-c3ccc(-c4ccc(OC)cc4)cc3)cc2)cc1`, the half-maximal inhibitory concentration (IC50) in experiment [2] was determined as 2.8 µM.
With `CC(C)(C)c1ccc(-c2csc(C(=O)NCC3CCNCC3)n2)cc1`, the inhibition in [1] amounted to 18%.
With `CC(C)(C)c1ccc(-c2sc(C(=O)NCC3CCNCC3)cc2-c2ccc(-c3ccoc3)cc2)cc1`, in [2], the IC50 is 7.4 µM.
In [13], `CC1=NN(c2ccc(C(=O)O)cc2)C(=O)/C1=C\c1ccc(-c2cc(C)c(C)cc2[N+](=O)[O-])o1` yielded an IC50 of 1.6 µM.
With `CC(C)(C)c1ccc(-c2cc(COCC3CCNCC3)sc2-c2ccc(C(C)(C)C)cc2)cc1`, in experiment [1], the inhibition came to 0%. The IC50 in experiment [2] was over 10 µM.
For the compound `CC(C)(C)c1ccc(-c2sc(C(=O)NCC3CCNCC3)cc2-c2ccc(CN3CCNCC3)cc2)cc1`, the inhibition in experiment [1] is 12%. The IC50 in experiment [2] was over 10 µM.
